From ChEMBL document CHEMBL4017533, “Molecular Recognition of Agonists and Antagonists by the Nucleotide-Activated G Protein-Coupled P2Y2 Receptor” (J Med Chem, 2017)
Active and inactive are the calls of the source. The rule behind the calls is not given here.

How the values were obtained:
Homo sapiens [1] = organism: Homo sapiens; assay: Selectivity ratio of IC50 for P2Y2 receptor R194H mutant (unknown origin) to IC50 for wild type P2Y2 receptor (unknown origin)
Homo sapiens [2] = organism: Homo sapiens; assay: Selectivity ratio of IC50 for P2Y2 receptor F261A mutant (unknown origin) to IC50 for wild type P2Y2 receptor (unknown origin)
P2Y purinoceptor 2 [3] = target: T1, P2Y purinoceptor 2 (Homo sapiens, UniProt P41231); assay: (§1) Antagonist activity at wild type P2Y2 receptor (unknown origin) expressed in human 1321N1 astrocytoma cells assessed as inhibition of UTP-induced increase in intracellular calcium mobilization preincubated for 30 mins followed by UTP addition measured after 1 hr by Fluo-4 AM dye based fluorescence assay; format: functional, cell-based
T1 sequence (P41231 whole entry): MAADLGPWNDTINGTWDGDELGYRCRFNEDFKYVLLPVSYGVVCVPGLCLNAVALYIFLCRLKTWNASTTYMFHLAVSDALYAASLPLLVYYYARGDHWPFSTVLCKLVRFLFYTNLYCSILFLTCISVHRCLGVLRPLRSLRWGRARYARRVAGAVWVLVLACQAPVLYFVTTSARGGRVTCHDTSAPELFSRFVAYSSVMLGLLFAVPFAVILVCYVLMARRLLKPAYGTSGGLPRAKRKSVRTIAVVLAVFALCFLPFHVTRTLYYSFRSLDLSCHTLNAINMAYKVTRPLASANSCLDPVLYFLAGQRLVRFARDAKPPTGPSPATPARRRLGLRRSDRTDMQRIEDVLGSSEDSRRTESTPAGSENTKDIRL
Procedure, shortened: (§2)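 Stably transduced 1321N1 cells expressing wt or mutant human P2Y2R were loaded with fluo-4 AM/Pluronic F-127 in HBSS for 1 h. Test compound was preincubated for 30 min, then UTP was injected at the EC80 determined for each cell line. Calcium fluorescence was read at ex 488/em 525 nm. IC50 was obtained by nonlinear regression, n ≥ 3.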

Homo sapiens [4] = organism: Homo sapiens; assay: Selectivity ratio of IC50 for P2Y2 receptor Y114F mutant (unknown origin) to IC50 for wild type P2Y2 receptor (unknown origin)
Procedure, shortened: (§3)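 Human P2Y2R, wild type or single point mutant, retrovirally transduced into 1321N1 astrocytoma cells and selected with G418. Cells were seeded at 50000/well overnight, loaded with fluo-4 AM for 1 h in HBSS, and preincubated with antagonist for 30 min. UTP was then injected at its EC80 for that cell line. Calcium fluorescence was read at ex 488/em 525 nm. IC50 was fitted by nonlinear regression (n ≥ 3), and the ratio was taken as mutant IC50 over wild-type IC50.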

Homo sapiens [5] = organism: Homo sapiens; assay: Selectivity ratio of IC50 for P2Y2 receptor Y288F mutant (unknown origin) to IC50 for wild type P2Y2 receptor (unknown origin); procedure, shortened: as §3
Homo sapiens [6] = organism: Homo sapiens; assay: Selectivity ratio of IC50 for P2Y2 receptor Y268F mutant (unknown origin) to IC50 for wild type P2Y2 receptor (unknown origin); procedure, shortened: as §3
Homo sapiens [7] = organism: Homo sapiens; assay: Selectivity ratio of EC50 for P2Y2 receptor R272A mutant (unknown origin) to EC50 for wild type P2Y2 receptor (unknown origin)
[8] = system: P2Y purinoceptor 2 (Homo sapiens), P41231 [Y288F]; assay: (§4) Agonist activity at P2Y2 receptor Y288F mutant (unknown origin) expressed in human 1321N1 astrocytoma cells assessed as increase in intracellular calcium mobilization after 1 hr by Fluo-4 AM dye based fluorescence assay; format: functional, cell-based
Chain of P2Y purinoceptor 2 (Homo sapiens), P41231 [Y288F] (P41231 whole entry Y288F): as the sequence (P41231 whole entry) above, with Y288F counted along it
Procedure, shortened: (§5)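 Human 1321N1 astrocytoma cells stably carrying wt or point-mutant human P2Y2R, introduced by retrovirus and selected with G418, plated at 50000 cells/well the day before. Cells loaded with fluo-4 AM plus Pluronic F-127 in HBSS for 1 h, then washed. Agonist added at graded concentrations, fluorescence read at ex 488/em 525 nm. […] Carbachol 100 μM acting on endogenous M3 served as the maximum reference.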

[9] = system: P2Y purinoceptor 2 (Homo sapiens), P41231 [F261A]; assay: Agonist activity at P2Y2 receptor F261A mutant (unknown origin) expressed in human 1321N1 astrocytoma cells assessed as increase in intracellular calcium mobilization after 1 hr by Fluo-4 AM dye based fluorescence assay; format: functional, cell-based; procedure, shortened: as §5
Chain of P2Y purinoceptor 2 (Homo sapiens), P41231 [F261A] (P41231 whole entry F261A): as the sequence (P41231 whole entry) above, with F261A counted along it

[10] = system: P2Y purinoceptor 2 (Homo sapiens), P41231 [Y114F]; assay: Agonist activity at P2Y2 receptor Y114F mutant (unknown origin) expressed in human 1321N1 astrocytoma cells assessed as increase in intracellular calcium mobilization after 1 hr by Fluo-4 AM dye based fluorescence assay; format: functional, cell-based; procedure, shortened: as §5
Chain of P2Y purinoceptor 2 (Homo sapiens), P41231 [Y114F] (P41231 whole entry Y114F): as the sequence (P41231 whole entry) above, with Y114F counted along it

[11] = system: P2Y purinoceptor 2 (Homo sapiens), P41231 [R110A]; assay: Agonist activity at P2Y2 receptor R110A mutant (unknown origin) expressed in human 1321N1 astrocytoma cells assessed as increase in intracellular calcium mobilization after 1 hr by Fluo-4 AM dye based fluorescence assay; format: functional, cell-based; procedure, shortened: as §5
Chain of P2Y purinoceptor 2 (Homo sapiens), P41231 [R110A] (P41231 whole entry R110A): as the sequence (P41231 whole entry) above, with R110A counted along it

[12] = system: P2Y purinoceptor 2 (Homo sapiens), P41231 [R292A]; assay: Agonist activity at P2Y2 receptor R292A mutant (unknown origin) expressed in human 1321N1 astrocytoma cells assessed as increase in intracellular calcium mobilization after 1 hr by Fluo-4 AM dye based fluorescence assay; format: functional, cell-based; procedure, shortened: as §5
Chain of P2Y purinoceptor 2 (Homo sapiens), P41231 [R292A] (P41231 whole entry R292A): as the sequence (P41231 whole entry) above, with R292A counted along it

Homo sapiens [13] = organism: Homo sapiens; assay: Agonist activity at P2Y2 receptor R194A mutant (unknown origin) expressed in human 1321N1 astrocytoma cells assessed as increase in intracellular calcium mobilization after 1 hr by Fluo-4 AM dye based fluorescence assay; format: cell-based; procedure, shortened: as §5
[14] = system: P2Y purinoceptor 2 (Homo sapiens), P41231 [R265A]; assay: Agonist activity at P2Y2 receptor R265A mutant (unknown origin) expressed in human 1321N1 astrocytoma cells assessed as increase in intracellular calcium mobilization after 1 hr by Fluo-4 AM dye based fluorescence assay; format: functional, cell-based; procedure, shortened: as §5
Chain of P2Y purinoceptor 2 (Homo sapiens), P41231 [R265A] (P41231 whole entry R265A): as the sequence (P41231 whole entry) above, with R265A counted along it

[15] = system: P2Y purinoceptor 2 (Homo sapiens), P41231 [Y288A]; assay: Agonist activity at P2Y2 receptor Y288A mutant (unknown origin) expressed in human 1321N1 astrocytoma cells assessed as increase in intracellular calcium mobilization after 1 hr by Fluo-4 AM dye based fluorescence assay; format: functional, cell-based; procedure, shortened: as §5
Chain of P2Y purinoceptor 2 (Homo sapiens), P41231 [Y288A] (P41231 whole entry Y288A): as the sequence (P41231 whole entry) above, with Y288A counted along it

Homo sapiens [16] = organism: Homo sapiens; assay: Selectivity ratio of EC50 for P2Y2 receptor R194H mutant (unknown origin) to EC50 for wild type P2Y2 receptor (unknown origin)
Homo sapiens [17] = organism: Homo sapiens; assay: Selectivity ratio of EC50 for P2Y2 receptor H184A mutant (unknown origin) to EC50 for wild type P2Y2 receptor (unknown origin)
Homo sapiens [18] = organism: Homo sapiens; assay: Selectivity ratio of EC50 for P2Y2 receptor Y268F mutant (unknown origin) to EC50 for wild type P2Y2 receptor (unknown origin)
P2Y purinoceptor 2 [19] = target: P2Y purinoceptor 2 (Homo sapiens, UniProt P41231, Y288F); assay: as §4; format: functional, cell-based; procedure, shortened: as §5
Chain of P2Y purinoceptor 2 (Homo sapiens, UniProt P41231, Y288F) (P41231 whole entry Y288F): as the sequence (P41231 whole entry) above, with Y288F counted along it

Homo sapiens [20] = organism: Homo sapiens; assay: Selectivity ratio of EC50 for P2Y2 receptor Y269F mutant (unknown origin) to EC50 for wild type P2Y2 receptor (unknown origin)
Homo sapiens [21] = organism: Homo sapiens; assay: Selectivity ratio of EC50 for P2Y2 receptor S193A mutant (unknown origin) to EC50 for wild type P2Y2 receptor (unknown origin)
Homo sapiens [22] = organism: Homo sapiens; assay: Selectivity ratio of EC50 for P2Y2 receptor R194A mutant (unknown origin) to EC50 for wild type P2Y2 receptor (unknown origin)
Homo sapiens [23] = organism: Homo sapiens; assay: Selectivity ratio of EC50 for P2Y2 receptor F111A mutant (unknown origin) to EC50 for wild type P2Y2 receptor (unknown origin)
Homo sapiens [24] = organism: Homo sapiens; assay: Selectivity ratio of EC50 for P2Y2 receptor Y288F mutant (unknown origin) to EC50 for wild type P2Y2 receptor (unknown origin)
Homo sapiens [25] = organism: Homo sapiens; assay: Selectivity ratio of EC50 for P2Y2 receptor F261A mutant (unknown origin) to EC50 for wild type P2Y2 receptor (unknown origin)
P2Y purinoceptor 2 [26] = target: P2Y purinoceptor 2 (Homo sapiens, UniProt P41231, H184A); assay: Agonist activity at P2Y2 receptor H184A mutant (unknown origin) expressed in human 1321N1 astrocytoma cells assessed as increase in intracellular calcium mobilization after 1 hr by Fluo-4 AM dye based fluorescence assay; format: functional, cell-based; procedure, shortened: as §5
Chain of P2Y purinoceptor 2 (Homo sapiens, UniProt P41231, H184A) (P41231 whole entry H184A): as the sequence (P41231 whole entry) above, with H184A counted along it

P2Y purinoceptor 2 [27] = target: P2Y purinoceptor 2 (Homo sapiens, UniProt P41231, S193A); assay: Agonist activity at P2Y2 receptor S193A mutant (unknown origin) expressed in human 1321N1 astrocytoma cells assessed as increase in intracellular calcium mobilization after 1 hr by Fluo-4 AM dye based fluorescence assay; format: functional, cell-based; procedure, shortened: as §5
Chain of P2Y purinoceptor 2 (Homo sapiens, UniProt P41231, S193A) (P41231 whole entry S193A): as the sequence (P41231 whole entry) above, with S193A counted along it

Homo sapiens [28] = organism: Homo sapiens; assay: Selectivity ratio of EC50 for P2Y2 receptor Y114F mutant (unknown origin) to EC50 for wild type P2Y2 receptor (unknown origin)
P2Y purinoceptor 2 [29] = target: T1, P2Y purinoceptor 2; assay: Agonist activity at wild type P2Y2 receptor (unknown origin) expressed in human 1321N1 astrocytoma cells assessed as increase in intracellular calcium mobilization after 1 hr by Fluo-4 AM dye based fluorescence assay; format: functional, cell-based; procedure, shortened: as §5
Homo sapiens [30] = organism: Homo sapiens; assay: as §1, with “receptor R194H mutant” for “receptor”; format: cell-based; procedure, shortened: as §2
Homo sapiens [31] = organism: Homo sapiens; assay: as §1, with “receptor Y114A mutant” for “receptor”; format: cell-based; procedure, shortened: as §2
[32] = system: P2Y purinoceptor 2 (Homo sapiens), P41231 [Y114F]; assay: as §1, with “receptor Y114F mutant” for “receptor”; format: functional, cell-based; procedure, shortened: as §2

With Cc1ccc2c(c1)C=Cc1cc(C)ccc1C2c1cn(Cc2ccc(C(=O)Nc3nnn[nH]3)o2)c(=O)[nH]c1=S the Ratio IC50 (Homo sapiens [1]) was less than 3, the Ratio IC50 (Homo sapiens [2]) was less than 3 and the inhibition (P2Y purinoceptor 2 [3]) was “Active”. It also gave a Ratio IC50 (Homo sapiens [4]) of less than 3, a Ratio IC50 (Homo sapiens [5]) of less than 3 and a Ratio IC50 (Homo sapiens [6]) of less than 3.

In the case of Nc1ncnc2c1ncn2[C@@H]1O[C@H](COP(=O)(O)OP(=O)(O)OP(=O)(O)O)[C@@H](O)[C@H]1O, the Ratio EC50 (Homo sapiens [7]) is reported as 350.

With Nc1ncnc2c1ncn2[C@@H]1O[C@H](COP(=O)(O)OP(=O)(O)OP(=O)(O)OP(=O)(O)OC[C@@H]2O[C@H](n3cnc4c(N)ncnc43)[C@@H](O)[C@H]2O)[C@@H](O)[C@H]1O the Activity [8] was “inactive”, the Activity [9] was “inactive” and the Activity [10] was “inactive”. The Ratio EC50 (Homo sapiens [7]) was greater than 4000, the Activity [11] was “inactive” and the Activity [12] was “inactive”. The Activity (Homo sapiens [13]) was “inactive”, the Activity [14] was “inactive” and the Activity [15] was “inactive”. The Ratio EC50 (Homo sapiens [16]) was 25.

For Nc1c(S(=O)(=O)O)cc(Nc2ccc(Nc3ccccc3Cl)c(C(=O)O)c2)c2c1C(=O)c1ccccc1C2=O, the inhibition (P2Y purinoceptor 2 [3]) was “Active”.

Compound CSc1nc(N)c2ncn([C@@H]3O[C@H](COP(=O)(O)OP(=O)(O)OP(=O)(O)O)[C@@H](O)[C@H]3O)c2n1 has a Ratio EC50 (Homo sapiens [7]) of 350.

Compound O=c1ccn([C@@H]2O[C@H](COP(=O)(O)OP(=O)(O)OP(=O)(O)O)[C@@H](O)[C@H]2O)c(=O)[nH]1 [URIDINE TRIPHOSPHATE] has a Ratio EC50 (Homo sapiens [17]) greater than 100, a Ratio EC50 (Homo sapiens [18]) of 10 to 50 and an EC50 (P2Y purinoceptor 2 [19]) of 911 nM. For the same compound, the Activity [9] was “Active”, the Ratio EC50 (Homo sapiens [20]) was 10 to 50 and the Activity [10] was “Active”. The Ratio EC50 (Homo sapiens [21]) was 10 to 50, the Ratio EC50 (Homo sapiens [7]) was 350 and the Ratio EC50 (Homo sapiens [22]) was 10 to 50. The Ratio EC50 (Homo sapiens [23]) was 10 to 50, the Ratio EC50 (Homo sapiens [24]) was 150 and the Activity [11] was “inactive”. The Activity [12] was “inactive”, the Activity (Homo sapiens [13]) was “Active” and the Activity [14] was “inactive”. For the same compound, the Ratio EC50 (Homo sapiens [25]) was 100, the Activity [15] was “inactive” and the Ratio EC50 (Homo sapiens [16]) was 50. It also gave an EC50 (P2Y purinoceptor 2 [26]) of 996 nM, an EC50 (P2Y purinoceptor 2 [27]) of 70.6 nM and a Ratio EC50 (Homo sapiens [28]) of 300. For the same compound, the EC50 (P2Y purinoceptor 2 [29]) was 5.61 nM.

In the case of Nc1c(S(=O)(=O)O)cc(Nc2ccccc2)c2c1C(=O)c1ccccc1C2=O, the inhibition (Homo sapiens [30]) is reported as “Active”, the inhibition (Homo sapiens [31]) is reported as “Active” and the inhibition [32] is reported as “Active”. For the same compound, the inhibition (P2Y purinoceptor 2 [3]) was “Active”.

In the case of Cc1cccc(Nc2ccc(Nc3cc(S(=O)(=O)O)c(N)c4c3C(=O)c3ccccc3C4=O)cc2C(=O)O)c1C, the inhibition (Homo sapiens [30]) is reported as “Active”, the inhibition [32] is reported as “Active” and the inhibition (P2Y purinoceptor 2 [3]) is reported as “Active”.
